Assay results as given in ChEMBL document CHEMBL4334542, “Antimalarial N 1,N 3-Dialkyldioxonaphthoimidazoliums: Synthesis, Biological Activity, and Structure-activity Relationships” (ACS Med Chem Lett, 2020).
The source made the active and inactive calls. The calls are words filed in the database; no cut-off is given here.

Experiments:
Plasmodium falciparum [1] = assay: Antimalarial activity against asexual stage of Plasmodium falciparum Dd2 infected in erythrocytes assessed as reduction in parasite growth incubated for 48 hrs under hypoxic condition by Hoechst 33342 staining based flow cytometry; assay type: functional, organism-based; details: Dd2, 48 h
Outline: (§1)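 Asexual Dd2 and 3D7 parasites in erythrocytes; DNA content of infected cells measured by Hoechst 33342 staining and FACS. IC50 is the concentration giving 50% of the net fluorescence of untreated control cultures; mean ± SD of n = 3 separate determinations.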

Plasmodium falciparum [2] = assay: Antimalarial activity against asexual stage of Plasmodium falciparum 3D7 infected in erythrocytes assessed as reduction in parasite growth incubated for 48 hrs under hypoxic condition by Hoechst 33342 staining based flow cytometry; assay type: functional, organism-based; details: 3D7, 48 h; outline: as §1
CHO-K1 = assay: Cytotoxicity against CHOK1 cells assessed as reduction in cell viability incubated for 48 hrs by CellTiter 96 aqueous one solution assay; assay type: cell-based; details: Cricetulus griseus, CHO-K1, 48 h
Outline: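 Cell growth measured by a tetrazolium dye assay. IC50 is the concentration reducing growth by 50% relative to untreated cultures; mean ± SD of n = 3 separate determinations.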

Plasmodium falciparum [3] = assay: Antimalarial activity against asexual stage of Plasmodium falciparum NF54 assessed as reduction in parasite growth incubated for 96 hrs by SYBR Green I dye-based fluorescence assay; assay type: functional, organism-based; details: NF54, 96 h
Outline: (§2)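 Asexual NF54, K1 and W2 parasites; proliferation read as SYBR Green I fluorescence. IC50 is the concentration giving 50% of the net SYBR Green I fluorescence of untreated control cultures; mean ± SEM of n = 3 independent biological replicates.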

Plasmodium falciparum [4] = assay: Antimalarial activity against asexual stage of Plasmodium falciparum K1 assessed as reduction in parasite growth incubated for 96 hrs by SYBR Green I dye-based fluorescence assay; assay type: functional, organism-based; details: K1, 96 h; outline: as §2
Plasmodium falciparum [5] = assay: Antimalarial activity against asexual stage of Plasmodium falciparum W2 assessed as reduction in parasite growth incubated for 96 hrs by SYBR Green I dye-based fluorescence assay; assay type: functional, organism-based; details: W2, 96 h
Plasmodium falciparum [6] = assay: Antimalarial activity against Plasmodium falciparum NF54 early gametocytes transfected with luciferase gene incubated for 48 hrs by luciferase reporter gene assay; assay type: functional, organism-based; details: NF54, 48 h
Outline: (§3)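 Gametocytes of NF54-Pfs16-GFP-Luc, early (>95% stage II/III) or late (>90% stage IV/V); luciferase read-out. IC50 is the concentration giving 50% reduction of luminescence; mean ± SEM of n = 3 independent biological replicates.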

Plasmodium falciparum [7] = assay: Antimalarial activity against Plasmodium falciparum NF54 late gametocytes transfected with luciferase gene incubated for 48 hrs by luciferase reporter gene assay; assay type: functional, organism-based; details: NF54, 48 h; outline: as §3
[8] = Solubility of compound at pH 7.4 measured after 24 hrs; assay type: physicochemical; details: buffer
Outline: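 Water solubility measured at pH 7.4.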

[9] = Effective permeability of compound at pH 7.4 measured after 16 hrs PAMPA; assay type: ADME; details: pH 7.4, 16 h
[10] = Stability in rat liver microsomes incubated for 45 mins in presence of NADPH by chromatographic analysis; assay type: ADME, Microsome; details: 0.75 h
[11] = Half life in C57BL/6 mouse at 2 mg/kg, iv measured upto 24 hrs by LCMS analysis; assay type: ADME, organism-based; details: in vivo
[12] = Volume of distribution in C57BL/6 mouse at 2 mg/kg, iv measured upto 24 hrs by LCMS analysis; assay type: ADME, organism-based; details: in vivo
[13] = AUC (0 to last) at steady state in C57BL/6 mouse at 2 mg/kg, iv measured upto […] by LCMS analysis; assay type: ADME, organism-based; design: dose 2 mg/kg, time 0 - last, route intravenous; details: in vivo
[14] = Half life in C57BL/6 mouse at 20 mg/kg, po measured upto 24 hrs by LCMS analysis; assay type: ADME, organism-based; details: in vivo
[15] = Cmax in C57BL/6 mouse at 20 mg/kg, po measured upto 24 hrs by LCMS analysis; assay type: ADME, organism-based; design: dose 20 mg/kg, route oral; details: in vivo
[16] = Tmax in C57BL/6 mouse at 20 mg/kg, po measured upto 24 hrs by LCMS analysis; assay type: ADME, organism-based; details: in vivo
[17] = AUC (0 to last) in C57BL/6 mouse at 20 mg/kg, po measured upto 24 hrs by LCMS analysis; assay type: ADME, organism-based; design: dose 20 mg/kg, time 0 - last, route oral; details: in vivo
[18] = Oral bioavailability in C57BL/6 mouse at 20 mg/kg measured upto 24 hrs by LCMS analysis; assay type: ADME, organism-based; details: in vivo
[19] = Toxicity in C57BL/6 mouse assessed as distress effect at 20 mg/kg, po observed upto 24 hrs; assay type: organism-based; details: in vivo
Outline: (§4)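 Male C57BL6 mice given one dose, 2 mg/kg iv or 20 mg/kg oral (n=3 per route), checked for signs of distress 24 h after dosing.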

[20] = Toxicity in C57BL/6 mouse assessed as distress effect at 2 mg/kg, iv observed upto 24 hrs; assay type: organism-based; details: in vivo; outline: as §4
Plasmodium falciparum [21] = assay: Antimalarial activity against Plasmodium falciparum 3D7 infected in orally dosed NOD-SCID IL-2Ry deficient mouse assessed as reduction in parasitemia administered on day 3 to 6 and measured on day 7 by TER-119-PE and SYTO-19 dye based flow cytometry; assay type: functional; details: 3D7, po
Outline: (§5)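 Humanized mouse infected with P. falciparum Pf3D7 0087/N9; oral dosing on Days 3–6 at 5 dose levels spanning 1–50 mg/kg. Parasitemia measured each treatment day and on Day 7. ED90 from non-linear fit of log Day-7 parasitemia against oral dose, relative to untreated controls.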

Plasmodium falciparum [22] = assay: Antimalarial activity against Plasmodium falciparum NF54 incubated for 48 hrs by [3H]-hypoxanthine incorporation assay; assay type: functional, organism-based
Plasmodium falciparum [23] = assay: Antimalarial activity against Plasmodium falciparum K1 incubated for 48 hrs by [3H]-hypoxanthine incorporation assay; assay type: functional, organism-based
Plasmodium falciparum [24] = assay: Antimalarial activity against Plasmodium falciparum TM90C2B incubated for 48 hrs by [3H]-hypoxanthine incorporation assay; assay type: functional, organism-based
[25] = Toxicity in C57BL/6 mouse at 20 mg/kg, po; assay type: organism-based; details: in vivo; outline: as §4
[26] = Toxicity in C57BL/6 mouse at 2 mg/kg, iv; assay type: organism-based; details: in vivo; outline: as §4
[27] = Time at which plasma concentration stays above in vitro IC50 for asexual stage of Plasmodium falciparum 3D7 infected in erythrocytes in C57BL/6 mouse at 20 mg/kg, po; assay type: ADME, organism-based; details: in vivo
Plasmodium falciparum [28] = assay: Antimalarial activity against Plasmodium falciparum 3D7 infected in NOD-SCID IL-2Ry deficient mouse assessed as reduction in parasitemia at 50 mg/kg, po administered on day 3 to 6 and measured on day 7 by TER-119-PE and SYTO-19 dye based flow cytometry; assay type: functional, organism-based; outline: as §5
[29] = Redox cycling activity of the compound […] measured after 45 mins by phenol red reagent based horseradish peroxidase coupled assay
Outline: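 Redox cycling EC50 determined by the phenol red horseradish peroxidase assay.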

Cc1n(C(C)C)c2c([n+]1C(C)C)C(=O)c1ccccc1C2=O.[Br-]
IC50 (Plasmodium falciparum [1]): 4.7 nM | IC50 (Plasmodium falciparum [2]): 6.5 nM | IC50 (CHO-K1): 56700 nM | IC50 (Plasmodium falciparum [3]): 1.43 nM | IC50 (Plasmodium falciparum [4]): 2.5 nM | IC50 (Plasmodium falciparum [5]): 2.18 nM | IC50 (Plasmodium falciparum [6]): 72 nM | IC50 (Plasmodium falciparum [7]): 653 nM | solubility at 24 h [8]: > 100 µM | Peff [9]: Impermeable | Stability [10]: Stable | half-life [11]: 1.4 h | Vd [12]: 8.3 L/kg | AUClast [13]: 130 µmol·min/L | half-life [14]: 11.3 h | Cmax [15]: 337 nM | Tmax [16]: 2 h | AUClast [17]: 69 µmol·min/L | bioavailability [18]: 5% | Activity [19]: Non-Toxic | Activity [20]: Non-Toxic | ED90 (Plasmodium falciparum [21]): 34 mg/kg | IC50 (Plasmodium falciparum [22]): 1 nM | IC50 (Plasmodium falciparum [23]): 1.9 nM | IC50 (Plasmodium falciparum [24]): 1.6 nM | Activity [25]: Non-Toxic | Activity [26]: Non-Toxic | Time [27]: 24 h | Activity (Plasmodium falciparum [28]): inactive | Activity [29]: Active
